Compounds with a hit are over-represented: about 2.3% of the library has one in this group of screens.
TAAR1 agonist = human TAAR1 agonists, primary screen, Fluo-8 calcium fluorescence, CHO RD-HGA16 cells. 360,000 tested, 0.99% active. Trace amine-associated receptor 1 (Homo sapiens), Q96RJ0. activation, % at 3 µM. vehicle wells 0%, saturating PEA agonist 100%;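 active = activation above the mean activation of all test compounds in the run plus 3 SD, cut at about 38% in these data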
Target sequence (Q96RJ0 whole entry, looked up): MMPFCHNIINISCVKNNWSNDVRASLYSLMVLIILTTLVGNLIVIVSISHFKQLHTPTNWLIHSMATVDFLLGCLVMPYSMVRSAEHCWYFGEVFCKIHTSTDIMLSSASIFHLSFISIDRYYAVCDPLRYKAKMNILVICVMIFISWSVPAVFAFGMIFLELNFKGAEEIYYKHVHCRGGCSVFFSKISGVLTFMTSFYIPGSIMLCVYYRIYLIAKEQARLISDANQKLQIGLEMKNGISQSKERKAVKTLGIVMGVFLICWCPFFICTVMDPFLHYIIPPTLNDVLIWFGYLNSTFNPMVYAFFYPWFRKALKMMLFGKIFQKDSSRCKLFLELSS
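Benchmarks: low control DMSO, high control PEA (EC100); System: CHO RD-HGA16 cells carrying human TAAR1 plus Gα16; Detection: Fluo-8 fluorescence, 5 s baseline then 140 s kinetic read; Schedule: 17-24 h plating, Fluo-8 75 min 37 °C, 30 min RT; Read-out basis: % activation from peak over basal fluorescence ratio, DMSO-to-PEA scaled.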
OXTR agonist = human OXTR agonists, primary screen, fluorescence, CHO-OTR cells, Fluo-8 calcium. activation, % at 3 µM. 320,000 tested, 0.32% active. Oxytocin receptor (Homo sapiens), P30559. AID 2435, 2010. Fluo-8 calcium fluorescence; normalized: DMSO 0%, oxytocin 100%;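 active = activation above the mean of all tested compounds plus 3 SD, cutoff set per screening run, cut at about 20% in these data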;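 note: peak over basal fluorescence ratio from a 100 s FLIPR kinetic read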
Target sequence (P30559 whole entry, looked up): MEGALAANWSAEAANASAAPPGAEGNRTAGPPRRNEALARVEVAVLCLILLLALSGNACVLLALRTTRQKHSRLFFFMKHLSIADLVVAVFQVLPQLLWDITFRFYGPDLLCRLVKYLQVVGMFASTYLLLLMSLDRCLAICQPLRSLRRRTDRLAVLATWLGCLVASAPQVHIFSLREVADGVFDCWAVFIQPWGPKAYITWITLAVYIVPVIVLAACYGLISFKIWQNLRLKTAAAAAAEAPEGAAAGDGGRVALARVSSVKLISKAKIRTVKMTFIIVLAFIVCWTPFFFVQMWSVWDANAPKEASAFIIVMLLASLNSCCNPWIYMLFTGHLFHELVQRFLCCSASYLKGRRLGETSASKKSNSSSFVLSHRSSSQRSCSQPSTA
OXTR potentiator = human OXTR potentiators, primary screen, fluorescence, CHO-OTR cells, Fluo-8 calcium; Oxytocin receptor (Homo sapiens), P30559; Fluo-8 calcium fluorescence, potentiator mode; 0% = oxytocin EC15, 100% = EC100; activation, % at 3 µM; 320,000 tested, 0.061% active; AID 2445, 2010;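 active = activation above that plate's cutoff, the mean activation of tested compounds plus 3 SD, cut at about 6.6% in these data, passing the limit was not always enough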;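 note: 100% uses oxytocin at 75 nM as the full agonist control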
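Replication – single well per compound, singlicate · Assay system – CHO cell line stably expressing human OTR · Timing – 6 min pre-incubation, 100 s read · Measure – normalized max/min fluorescence ratio, % activation · Doses – 3.0 µM, one dose · Detection – Fluo-8 calcium dye fluorescence · Probe or stimulus – oxytocin near EC15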
TAAR1 antag = human TAAR1 antagonists, primary screen, Fluo-8 calcium fluorescence, CHO RD-HGA16 cells. Trace amine-associated receptor 1 (Homo sapiens), Q96RJ0. antagonist. inhibition, % at 3 µM. 360,000 tested, 1.5% active. AID 624466, 2012;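 active = inhibition above a per-plate cutoff, the mean inhibition of test compounds on that plate plus 3 SD, cut at about 49% in these data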;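 note: 0% = DMSO plus EC80 beta-PEA response and 100% = DMSO alone without agonist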
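Material: RD-HGA16 CHO cells with stable hTAAR1 and Gα16; Dosing: single nominal final test compound concentration of 3 µM; Schedule: seeding 17-24 h prior, 75-min 37 °C, 30-min RT dye loading; Detection: kinetic Fluo-8 calcium fluorescence measurement; Measure: % inhibition from peak post-agonist over basal fluorescence ratio; Benchmarks: vehicle and agonist controls.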
V1R ag counter = agonists of human V1a receptor, primary screen, counter-screen for OXTR agonist project, fluorescence, CHO-V1R cells; 320,000 tested, 0.25% active; Vasopressin V1a receptor (Homo sapiens), P37288; activation, % at 3 µM; Fluo-8 calcium fluorescence, agonist mode; 0% DMSO, 100% 3 nM vasopressin;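 active = activation above the mean activation of all tested compounds plus 3 SD, per screening run, cut at about 20% in these data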;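 note: signal is peak over basal fluorescence ratio across a 100 second FLIPR read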
TAAR1 ag confirm = human TAAR1 agonists, retest of hits, confirmation, Fluo-8 calcium fluorescence, CHO RD-HGA16 cells. shares compounds with TAAR1 agonist. scaled: DMSO 0%, maximal phenethylamine 100%. activation, % at 3 µM. 2,400 tested, 82% active. AID 651783, 2012;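 active = activation above a cutoff set at the run's mean compound activation plus 3 SD, cut at about 39% in these data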
Ga16 ag counter = nonselective calcium mobilization agonists, CHO-Ga16 cells, counter-screen for hTAAR1 agonist project, cell-based, fluorescence, CHO-Ga16 parental line. shares compounds with TAAR1 agonist. Fluo-8 calcium fluorescence; normalized to maximal ATP response, DMSO zero. activation, % at 3 µM. 2,400 tested, 50% active. AID 651787, 2012;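 active = activation above the run cutoff, the mean activation over all tested wells plus 3 SD, cut at about 12% in these data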;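 note: 0% = DMSO wells and 100% = maximal ATP response on the peak over basal ratio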
TAAR1 desensitize = TAAR1 desensitization by agonist hits, confirmation, counter-screen for TAAR1 agonist project, cell-based, fluorescence, tachyphylaxis | shares compounds with TAAR1 agonist | CHO RD-HGA16 hTAAR1, Fluo-8 calcium, beta-PEA response inhibition | inhibition, % at 3 µM | 2,400 tested, 46% active | AID 651951, 2012;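 active = inhibition above the run cutoff, the mean inhibition of all test compounds plus 3 SD, cut at about 49% in these data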;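 note: beta-PEA stimulus applied at its EC80; loss of beta-PEA calcium signal after compound pretreatment read as receptor desensitization; 0% = DMSO with beta-PEA at EC80 and 100% = DMSO alone without agonist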
Ga16 nonsel ant = inhibition of ATP-evoked calcium response in CHO-Ga16 cells, counter-screen for TAAR1 agonist project, cell-based, fluorescence. shares compounds with TAAR1 agonist. CHO-Ga16 ATP-induced calcium, Fluo-8 fluorescence. inhibition, % at 3 µM. 2,400 tested, 39% active. AID 651952, 2012;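 active = inhibition above the plate's mean compound inhibition plus 3 SD, computed per plate, cut at about 22% in these data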;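 note: 0% = EC80 ATP with DMSO and 100% = DMSO wells without ATP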
An asterisk follows results filed as active; . = no result given; ! = a repeat was not active.

SMILES | TAAR1 agonist | OXTR agonist | OXTR potentiator | TAAR1 antag | V1R ag counter | TAAR1 ag confirm | Ga16 ag counter | TAAR1 desensitize | Ga16 nonsel ant
Cc1nc2ncnn2c(N2CCN(C(c3ccccc3)c3ccccc3)CC2)c1C | 49* | -1 | -3 | 39 | 0 | 27 | 15* | 17 | 9
COc1ccc(S(=O)(=O)NNC(=S)NCCc2ccccc2)c(OC)c1 | 49* | 0 | -5 | -30 | -1 | 17 | 1 | 3 | 6
CC(C(=O)NC1CCCC1)n1c(-c2ccccn2)nc2ccccc21 (centres undefined) | 2 | . | . | -17 | . | . | . | . | .
Cc1cc(C)n2nc(C(=O)NCCc3ccccc3)nc2n1 | 63* | 0 | 0 | -4 | 1 | 54* | 0 | 9 | 4
O=C(NCCCn1ccnc1)c1ccc(NS(=O)(=O)c2cccc([N+](=O)[O-])c2)cc1 | 3 | -1 | -4 | -23 | 1 | . | . | . | .
Cc1ccc(C(=O)NCCc2ccccc2)cc1 | . | -2 | 4 | . | -1 | . | . | . | .
COc1ccc(NC(=O)CCNC(=O)c2ccc([N+](=O)[O-])cc2)cc1S(=O)(=O)N1CCCCC1 | 0 | . | . | -34 | . | . | . | . | .
Cc1ccc(N(CC(=O)Nc2ccc(Br)c(C)c2)S(=O)(=O)c2c(C)[nH]c(=O)[nH]c2=O)cc1 | 5 | 0 | -13 | -9 | 0 | . | . | . | .
COc1ccc(OC)c2sc(N(CCCN(C)C)C(=O)c3ccc(S(=O)(=O)N4CCc5ccccc5C4)cc3)nc12 | . | 11 | -7 | . | 2 | . | . | . | .
Nc1nc(N)c2cc(CNc3ccc(Cl)c(Cl)c3)ccc2n1 | 64* | . | . | 53* | . | 80* | 42* | 74* | 66*
O=C(Nc1cccc2ccccc12)N1CCc2ccccc2C1 | 77* | -1 | -5 | 74* | 1 | 78* | 2 | 65* | 8
Cc1ccc(C(=O)NC(=S)NNC(=O)c2cccc([N+](=O)[O-])c2)cc1 | 83* | . | . | 17 | . | 101* | 75* | 62* | 35*
O=[N+]([O-])c1ccc2nonc2c1Nc1ccccc1 | 78* | -2 | 0 | 24 | -1 | 5 | 1 | -6 | 1
COC(=O)C1=C(C)N(C)C(=NCC2CC2)NC1CCc1ccccc1 (centres undefined) | 2 | . | . | -14 | . | . | . | . | .
Cc1cc(C)nc(OC(C(=O)O)C(OCCC(C)C)(c2ccccc2)c2ccccc2)n1 (centres undefined) | 89* | -2 | -3 | 18 | -1 | 127* | 92* | 30 | 13
Cc1ccc(-n2cc(CNCCc3cscn3)c(-c3ccc(F)cc3)n2)cc1 | 46* | 1 | -15 | -10 | 1 | 57* | 6 | 13 | 7
COc1ccc(-c2cc(C(=O)OCC(=O)N3CCCC3)c3ccccc3n2)cc1 | 6 | -2 | 5 | 15 | -2 | . | . | . | .
O=C(NCCc1ccccc1F)[C@@H]1CSC2c3ccccc3C(=O)N21 (some centres undefined) | 60* | 0 | 2 | 22 | 1 | 65* | 3 | 38 | 9
Nc1[nH]c(C(=O)c2ccc(Cl)cc2)c(-c2ccc(Br)cc2)c1C(=O)NCc1ccc(Cl)cc1Cl | 0 | . | . | -9 | . | . | . | . | .
COC(=O)[C@]12C[C@H](CC(=O)NCCc3ccccc3OC)C(=O)N(Cc3ccccc3)C1=C[C@H](C(C)(C)C)O[C@@H]2C | 65* | . | . | 54* | . | 80* | 4 | 53* | 6
CN(C)c1ccc(C(=S)N2CCN(S(=O)(=O)c3ccccc3)CC2)cc1 | 1 | 6 | -21 | 9 | -1 | . | . | . | .
N#CCc1ccc(NS(=O)(=O)c2ccc(C3CCCCC3)cc2)cc1 | 51* | 11 | -9 | 51* | 12 | 51* | 24* | 42 | 34*
O=C1NC2(CCCCC2)C(=O)N1Cc1cccc(C(F)(F)F)c1 | 71* | -1 | -10 | -19 | 0 | 3 | 0 | -7 | 9
CCOc1ccc(N/C(=N/c2nc(C)cc(C)n2)NC(=O)CC)cc1 | 5 | -1 | -1 | -35 | 0 | . | . | . | .
Cc1c(C(=O)NCc2ccccc2C(F)(F)F)sc(=O)n1Cc1ccc(Cl)c(Cl)c1 | 0 | . | . | -4 | . | . | . | . | .
SMILES | TAAR1 agonist | OXTR agonist | OXTR potentiator | TAAR1 antag | V1R ag counter | TAAR1 ag confirm | Ga16 ag counter | TAAR1 desensitize | Ga16 nonsel ant
CCCCCCCCN1C(=O)[C@H](CC(=O)NCCc2ccccc2OC)C[C@@]2(C(=O)OCC)CCC=C12 | 59* | . | . | 19 | . | 80* | -1 | 48 | 2
CCC(C)[C@H](NC(=O)N1CC(=O)Nc2ccccc21)C(=O)N[C@H](C(=O)O)c1ccccc1 (some centres undefined) | 1 | 0 | -10 | -16 | 1 | . | . | . | .
Cc1ccc(N2CCN(S(=O)(=O)c3c(C)nc4scc(C)n4c3=O)CC2)c(C)c1 | 2 | -1 | -11 | -19 | 2 | . | . | . | .
CCN(CC)CCNC(=O)c1ccc(Cl)c(S(=O)(=O)Nc2ccc(Cl)cc2)c1 | 70*! | 1 | -14 | 39 | 1 | 4 | 1 | 9 | 4
CCOC(=O)C1=C(C)NC(C)=C(C(=O)OCCNC(=O)c2cccnc2)C1c1cccc([N+](=O)[O-])c1 (centres undefined) | . | 0 | 2 | . | 0 | . | . | . | .
CN(CCc1ccccc1)C(=O)c1[nH]c(C(F)(F)F)nc1-c1ccccc1 | 70* | . | . | 6 | . | 77* | 6 | 32 | 4
Cc1cccc(C(=O)NNC(=S)NC(=O)c2cccs2)c1 | 142* | 65* | -19 | 60* | 63* | 120* | 95* | 75* | 53*
COC(=O)C1=C(C)N(C)C(=NCc2ccc3c(c2)OCO3)NC1c1cccc(F)c1 (centres undefined) | 1 | . | . | -9 | . | . | . | . | .
CCc1cc(C(=O)Cc2cnn(-c3ccccc3)c2)c(O)cc1O | 49* | 19 | -23 | 63* | 10 | 50* | 48* | 80* | 52*
O=C(O)c1ccc(-n2cc(C(=O)c3ccccc3O)cn2)cc1 | 65* | 4 | -11 | 14 | 7 | 19 | 9 | 13 | 14

Screening data as filed in PubChem.
